Paper PMC9059734 (RSC Advances, 2019)
pEC50, pKd: −log10 of the molar value. Structures can show the parent of a compound that is named as a salt. Where two headings read alike, the source gives them in different places. One block for each compound: values may come before it.

Experiments:
MC3T3-E1 cells [1] = assay: Q-PCR of osteogenic differentiation marker genes, SD model; type: cell-based, mouse; conditions: MC3T3-E1, day 7, with TNF-α
In short: (§1)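 On day 7 after day-0 treatment (5 ng mL−1 TNF-α ± test compound; C2C12 also with 100 ng mL−1 BMP-2), 2 × 10^5 cells harvested. Total RNA by TRIzol, column-purified and DNase-treated; 0.25 μg reverse transcribed. COL-I, ALP, OCN, BMP-2, RUNX-2 and OSX measured by real-time Q-PCR with gene-specific primers. Normalised to β-actin by ΔΔCt. Triplicate.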

C2C12 cells [2] = assay: Q-PCR of osteogenic differentiation marker genes, ID model; type: cell-based, mouse; conditions: C2C12, day 7, with TNF-α
In short: as §1

C2C12 cells [3] = assay: ALP staining and activity, inflammatory differentiation; type: cell-based; conditions: Mus musculus, C2C12, read-out: EC50 based on ALP activity
MC3T3-E1 cells [4] = assay: ALP staining and activity, self-differentiation; type: cell-based; conditions: Mus musculus, MC3T3-E1, read-out: EC50 based on ALP activity
In short: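 MC3T3-E1 cells in DMEM with 10% FBS and 1% penicillin/streptomycin at 37 °C, 5% CO2; plated at 50% confluence, 24 h. No inducer. On day 0, given ddH2O solvent or 5 ng mL−1 TNF-α ± test compound at eleven levels (10 nM–800 μM). On day 7: kit ALP stain; ALP activity by OD 405 nm, per μg BCA total protein; EC50 from ALP activity. Mean ± SEM, triplicate.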

[5] = test system: B-Raf^V600E dependented tumor xenograft models; conditions: orally dosed, without evidence of cytotoxicity; cited from earlier work
[6] = test system: melanoma cells bearing B-Raf^V600E; conditions: cited from earlier work
C2C12 cells [7] = assay: Mineralization assessment by Alizarin Red S staining, ID model; type: cell-based, mouse; conditions: C2C12, day 35, with TNF-α, vs negative control (p < 0.05)
MC3T3-E1 cells [8] = assay: Mineralization assessment by Alizarin Red S staining, SD model; type: cell-based, mouse; conditions: MC3T3-E1, day 35, with TNF-α, vs negative control (p < 0.05)
mouse Elp2 protein = target: T1, mouse Elp2 protein (Mus musculus, UniProt Q91WG4); assay: SPRi affinity measurement of chip-immobilized library compounds to Elp2 protein; type: binding
T1 sequence (Q91WG4 1-831): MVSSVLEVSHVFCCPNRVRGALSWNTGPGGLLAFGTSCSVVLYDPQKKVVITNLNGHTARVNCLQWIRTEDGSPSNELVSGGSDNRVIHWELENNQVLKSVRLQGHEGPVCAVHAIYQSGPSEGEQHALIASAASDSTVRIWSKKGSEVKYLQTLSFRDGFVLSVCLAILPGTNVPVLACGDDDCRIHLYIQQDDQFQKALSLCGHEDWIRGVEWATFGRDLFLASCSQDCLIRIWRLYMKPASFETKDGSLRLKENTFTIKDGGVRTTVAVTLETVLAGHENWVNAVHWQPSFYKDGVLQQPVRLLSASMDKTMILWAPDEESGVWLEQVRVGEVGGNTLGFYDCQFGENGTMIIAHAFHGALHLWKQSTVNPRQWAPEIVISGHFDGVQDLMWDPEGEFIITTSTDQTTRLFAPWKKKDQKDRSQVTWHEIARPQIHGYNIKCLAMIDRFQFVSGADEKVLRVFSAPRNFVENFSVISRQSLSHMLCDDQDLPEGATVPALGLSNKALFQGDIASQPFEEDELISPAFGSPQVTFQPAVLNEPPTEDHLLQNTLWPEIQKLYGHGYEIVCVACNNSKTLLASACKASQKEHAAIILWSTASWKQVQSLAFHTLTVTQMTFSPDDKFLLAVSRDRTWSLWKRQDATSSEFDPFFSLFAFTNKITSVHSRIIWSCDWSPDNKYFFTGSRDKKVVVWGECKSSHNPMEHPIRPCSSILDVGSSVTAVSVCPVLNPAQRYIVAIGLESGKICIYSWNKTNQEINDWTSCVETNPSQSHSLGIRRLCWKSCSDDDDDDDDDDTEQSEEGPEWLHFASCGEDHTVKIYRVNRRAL

[9] = SPRi, Elp2 200-3200 nM, 1:1 Langmuir binding

pEC50 (C2C12 cells [3]): 4.99 | pEC50 (MC3T3-E1 cells [4]): 4.78
Compound: CCCS(=O)(=O)Nc1ccc(F)c(C(=O)c2c[nH]c3ncc(Cl)cc23)c1F [PLX-4720]
mRNA expression levels of COL-I, ALP, OCN, BMP-2, RUNX-2 and OSX (MC3T3-E1 cells [1]): elevated | mRNA expression levels of COL-I, ALP, OCN, BMP-2, RUNX-2 and OSX (C2C12 cells [2]): elevated | tumor growth [5]: tumor growth delays | ERK phosphorylation [6]: significantly inhibits | Mineralization, Alizarin Red S stained spots (C2C12 cells [7]): more stained spots compared with the negative control | Mineralization, Alizarin Red S stained spots (MC3T3-E1 cells [8]): more stained spots compared with the negative control

pKd (mouse Elp2 protein): 4.51 | koff (mouse Elp2 protein): 0.0819 s⁻¹ | kon (mouse Elp2 protein): 2640 M⁻¹ s⁻¹
Compound: O=C1O[C@H](CO)[C@@H](O)[C@H](O)[C@H]1O [Gluconolactone]

pKd (mouse Elp2 protein; [9]): 6.32 | koff (mouse Elp2 protein; [9]): 2.59e-05 s⁻¹ | kon (mouse Elp2 protein; [9]): 53.8 M⁻¹ s⁻¹
Compound: RK-33

pKd (mouse Elp2 protein; [9]): 5.83 | koff (mouse Elp2 protein; [9]): 0.0166 s⁻¹ | kon (mouse Elp2 protein; [9]): 11300 M⁻¹ s⁻¹
Compound: CC(C)N(CCC(c1ccccc1)c1cc(CO)ccc1O)C(C)C (centres unmarked) [5-Hydroxymethyl tolterodine]

pKd (mouse Elp2 protein): 5.34 | koff (mouse Elp2 protein): 0.00454 s⁻¹ | kon (mouse Elp2 protein): 987 M⁻¹ s⁻¹
Compound: CC(C)NCC(O)c1ccc(O)c(O)c1 (centres unmarked) [Isoprenaline hydrochloride]

pKd (mouse Elp2 protein): 6.17 | koff (mouse Elp2 protein): 0.000529 s⁻¹ | kon (mouse Elp2 protein): 783 M⁻¹ s⁻¹
Compound: CNC[C@H](O)c1ccc(O)c(O)c1 [Epinephrine bitartrate]

pKd (mouse Elp2 protein): 5.60 | koff (mouse Elp2 protein): 0.000462 s⁻¹ | kon (mouse Elp2 protein): 182 M⁻¹ s⁻¹
Compound: Cn1nnc2c(C(N)=O)ncn2c1=O [Temozolomide]
